Source: ChEMBL document CHEMBL5329156, “Discovery and development of novel substituted monohydrazides as potent antifungal agents” (RSC Med Chem, 2023)
In brackets after ≈: the same amount, converted by molar mass.

Columns and labels:
Candida albicans [1] = assay: Antifungal activity against Candida albicans ATCC 10231 assessed as fungal growth inhibition by double dilution method; type: functional
In short: (§1)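 Broth microdilution after CLSI M27-A3/M38-A2 with minor changes. Single colony grown overnight in YPD at 35 °C, 200 rpm. Compound final range 0.06-31.3 µg/mL; incubated 48 h at 35 °C.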

Candida albicans [2] = assay: Antifungal activity against Candida albicans ATCC 64124 assessed as fungal growth inhibition by double dilution method; type: functional
In short: (§2)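 Broth microdilution after CLSI M27-A3/M38-A2 with minor modifications. A single colony was grown overnight in YPD at 35 °C with shaking at 200 rpm. Cells were mixed 1:1 with compound (final 0.06-31.3 µg/mL, from DMSO stocks) and incubated 48 h at 35 °C.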

Candida albicans [3] = assay: Antifungal activity against itraconazole/fluconazole susceptible Candida albicans ATCC MYA-2876 assessed as fungal growth inhibition by double dilution method; type: functional; in short: as §2
Candida albicans [4] = assay: Antifungal activity against itraconazole/fluconazole resistant Candida albicans ATCC 90819 assessed as fungal growth inhibition by double dilution method; type: functional; in short: as §2
Candida albicans [5] = assay: Antifungal activity against itraconazole/fluconazole susceptible Candida albicans ATCC MYA-2310 assessed as fungal growth inhibition by double dilution method; type: functional; in short: as §2
Candida albicans [6] = assay: Antifungal activity against itraconazole/fluconazole resistant Candida albicans ATCC MYA-1237 assessed as fungal growth inhibition by double dilution method; type: functional; in short: as §2
Candida albicans [7] = assay: Antifungal activity against itraconazole/fluconazole resistant Candida albicans ATCC MYA-1003 assessed as fungal growth inhibition by double dilution method; type: functional; in short: as §2
Nakaseomyces glabratus [8] = assay: Antifungal activity against Candida glabrata ATCC 2001 assessed as fungal growth inhibition by double dilution method; type: functional; in short: as §1
Pichia kudriavzevii [9] = assay: Antifungal activity against Pichia kudriavzevii ATCC 6258 assessed as fungal growth inhibition by double dilution method; type: functional; in short: as §1
Nakaseomyces glabratus [10] = assay: Antifungal activity against Candida glabrata ATCC 22019 assessed as fungal growth inhibition by double dilution method; type: functional; in short: as §1
[Candida] auris [11] = Antifungal activity against Candida auris AR Bank # 0384 assessed as fungal growth inhibition by double dilution method; type: functional; conditions: Candidozyma auris; in short: as §1
[Candida] auris [12] = Antifungal activity against Candida auris AR Bank # 0390 assessed as fungal growth inhibition by double dilution method; type: functional; conditions: Candidozyma auris; in short: as §1
Cryptococcus neoformans = assay: Antifungal activity against Cryptococcus neoformans ATCC MYA-895 assessed as fungal growth inhibition by double dilution method; type: functional; in short: as §1
Aspergillus terreus = assay: Antifungal activity against Aspergillus terreus ATCC MYA-3633 assessed as fungal growth inhibition by double dilution method; type: functional
Aspergillus fumigatus [13] = assay: Antifungal activity against Aspergillus fumigatus NRRL 163 assessed as fungal growth inhibition by double dilution method; type: functional
Aspergillus flavus = assay: Antifungal activity against Aspergillus flavus ATCC MYA-3631 assessed as fungal growth inhibition by double dilution method; type: functional
Aspergillus nidulans = assay: Antifungal activity against Aspergillus nidulans ATCC 38163 assessed as fungal growth inhibition by double dilution method; type: functional
Aspergillus fumigatus [14] = assay: Antifungal activity against Aspergillus fumigatus NRRL 5109 assessed as fungal growth inhibition by double dilution method; type: functional
Aspergillus fumigatus [15] = assay: Antifungal activity against Aspergillus fumigatus NRRL 6113 assessed as fungal growth inhibition by double dilution method; type: functional
[Candida] auris [16] = Antifungal activity against Candida auris AR Bank # 381 assessed as fungal growth inhibition by double dilution method; type: functional; conditions: Candidozyma auris; in short: as §1
[Candida] auris [17] = Antifungal activity against Candida auris AR Bank # 382 assessed as fungal growth inhibition by double dilution method; type: functional; conditions: Candidozyma auris; in short: as §1
[Candida] auris [18] = Antifungal activity against Candida auris AR Bank # 383 assessed as fungal growth inhibition by double dilution method; type: functional; conditions: Candidozyma auris; in short: as §1
[Candida] auris [19] = Antifungal activity against Candida auris AR Bank # 384 assessed as fungal growth inhibition by double dilution method; type: functional; conditions: Candidozyma auris; in short: as §1
[Candida] auris [20] = Antifungal activity against Candida auris AR Bank # 385 assessed as fungal growth inhibition by double dilution method; type: functional; conditions: Candidozyma auris; in short: as §1
[Candida] auris [21] = Antifungal activity against Candida auris AR Bank # 386 assessed as fungal growth inhibition by double dilution method; type: functional; conditions: Candidozyma auris; in short: as §1
[Candida] auris [22] = Antifungal activity against Candida auris AR Bank # 387 assessed as fungal growth inhibition by double dilution method; type: functional; conditions: Candidozyma auris; in short: as §1
[Candida] auris [23] = Antifungal activity against Candida auris AR Bank # 388 assessed as fungal growth inhibition by double dilution method; type: functional; conditions: Candidozyma auris; in short: as §1
[Candida] auris [24] = Antifungal activity against Candida auris AR Bank # 389 assessed as fungal growth inhibition by double dilution method; type: functional; conditions: Candidozyma auris; in short: as §1
[Candida] auris [25] = Antifungal activity against Candida auris AR Bank # 390 assessed as fungal growth inhibition by double dilution method; type: functional; conditions: Candidozyma auris; in short: as §1
Candida duobushaemulonii [26] = assay: Antifungal activity against Candida duobushaemulonii AR Bank # 391 assessed as fungal growth inhibition by double dilution method; type: functional; conditions: Candidozyma duobushaemuli; in short: as §1
Candida duobushaemulonii [27] = assay: Antifungal activity against Candida duobushaemulonii AR Bank # 392 assessed as fungal growth inhibition by double dilution method; type: functional; conditions: Candidozyma duobushaemuli; in short: as §1
[Candida] haemuloni [28] = Antifungal activity against Candida haemulonii AR Bank # 393 assessed as fungal growth inhibition by double dilution method; type: functional; conditions: Candidozyma haemuli; in short: as §1
Candida duobushaemulonii [29] = assay: Antifungal activity against Candida duobushaemulonii AR Bank # 394 assessed as fungal growth inhibition by double dilution method; type: functional; conditions: Candidozyma duobushaemuli; in short: as §1
[Candida] haemuloni [30] = Antifungal activity against Candida haemulonii AR Bank # 395 assessed as fungal growth inhibition by double dilution method; type: functional; conditions: Candidozyma haemuli; in short: as §1
Kodamaea ohmeri = assay: Antifungal activity against Kodamaea ohmeri AR Bank # 396 assessed as fungal growth inhibition by double dilution method; type: functional; in short: as §1
Pichia kudriavzevii [31] = assay: Antifungal activity against Pichia kudriavzevii AR Bank # 397 assessed as fungal growth inhibition by double dilution method; type: functional; in short: as §1
Clavispora lusitaniae = assay: Antifungal activity against Clavispora lusitaniae AR Bank # 398 assessed as fungal growth inhibition by double dilution method; type: functional; in short: as §1
Saccharomyces cerevisiae [32] = assay: Antifungal activity against Saccharomyces cerevisiae AR Bank # 399 assessed as fungal growth inhibition by double dilution method; type: functional; in short: as §1
Saccharomyces cerevisiae [33] = assay: Antifungal activity against Saccharomyces cerevisiae AR Bank # 400 assessed as fungal growth inhibition by double dilution method; type: functional; in short: as §1
J774.A1 = assay: Cytotoxicity against J774A.1 cells assessed as reduction in cell viability at 31.3 microg/ml; type: toxicity, cell-based; conditions: mouse, dose 31.3 µg/ml
In short: (§3)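 Cells in DMEM with 10% FBS and 1% Pen/Strep, seeded at 10,000 cells/well and held overnight at 37 °C, 5% CO2. Compounds added at final 31.3-0.12 µg/mL (0.05% DMSO vehicle) for 24 h. Resazurin then added for 6 h; fluorescence read at ex 560/em 590. Triton X-100 1% as positive control; values normalized to vehicle. Run in quadruplicate.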

HEK293 = assay: Cytotoxicity against human HEK-293 cells assessed as reduction in cell viability at 31.3 microg/ml; type: toxicity, cell-based; conditions: dose 31.3 µg/ml; in short: as §3
HepG2 = assay: Cytotoxicity against human HepG2 cells assessed as reduction in cell viability upto 31.3 microg/ml; type: toxicity, cell-based; conditions: dose < 31.3 µg/ml; in short: as §3

In the case of `COc1cccc(NNC(=O)c2cnccn2)c1`, the MIC (Candida albicans [1]) is reported as 0.49 µg/mL (≈ 2.01 µM), the MIC (Candida albicans [2]) is reported as 0.98 µg/mL (≈ 4.01 µM) and the MIC (Candida albicans [3]) is reported as 1.95 µg/mL (≈ 7.98 µM). It also gave an MIC (Candida albicans [4]) of 1.95 µg/mL (≈ 7.98 µM), an MIC (Candida albicans [5]) of 1.95 µg/mL (≈ 7.98 µM) and an MIC (Candida albicans [6]) of 1.95 µg/mL (≈ 7.98 µM). For the same compound, the MIC (Candida albicans [7]) was 0.98 µg/mL (≈ 4.01 µM), the MIC (Nakaseomyces glabratus [8]) was 7.8 µg/mL (≈ 31.9 µM) and the MIC (Pichia kudriavzevii [9]) was 0.49 µg/mL (≈ 2.01 µM). For the same compound, the MIC (Nakaseomyces glabratus [10]) was 1.95 µg/mL (≈ 7.98 µM), the MIC ([Candida] auris [11]) was 1.95 µg/mL (≈ 7.98 µM) and the MIC ([Candida] auris [12]) was 0.98 µg/mL (≈ 4.01 µM). The MIC (Cryptococcus neoformans) was 0.49 µg/mL (≈ 2.01 µM), the MIC (Aspergillus terreus) was 1.95 µg/mL (≈ 7.98 µM) and the MIC (Aspergillus fumigatus [13]) was 15.6 µg/mL (≈ 63.9 µM). For the same compound, the MIC (Aspergillus flavus) was greater than 31.3 µg/mL, the MIC (Aspergillus nidulans) was 1.95 µg/mL (≈ 7.98 µM) and the MIC (Aspergillus fumigatus [14]) was 7.8 µg/mL (≈ 31.9 µM). It also gave an MIC (Aspergillus fumigatus [15]) greater than 31.3 µg/mL, an MIC ([Candida] auris [16]) of 1.95 µg/mL (≈ 7.98 µM) and an MIC ([Candida] auris [17]) of 0.98 µg/mL (≈ 4.01 µM). For the same compound, the MIC ([Candida] auris [18]) was 1.95 µg/mL (≈ 7.98 µM), the MIC ([Candida] auris [19]) was 1.95 µg/mL (≈ 7.98 µM) and the MIC ([Candida] auris [20]) was 7.8 µg/mL (≈ 31.9 µM). The MIC ([Candida] auris [21]) was 0.49 µg/mL (≈ 2.01 µM), the MIC ([Candida] auris [22]) was 0.98 µg/mL (≈ 4.01 µM) and the MIC ([Candida] auris [23]) was 3.9 µg/mL (≈ 16 µM). It also gave an MIC ([Candida] auris [24]) of 0.98 µg/mL (≈ 4.01 µM), an MIC ([Candida] auris [25]) of 0.98 µg/mL (≈ 4.01 µM) and an MIC (Candida duobushaemulonii [26]) of 3.9 µg/mL (≈ 16 µM). It also gave an MIC (Candida duobushaemulonii [27]) of 0.98 µg/mL (≈ 4.01 µM), an MIC ([Candida] haemuloni [28]) of 0.49 µg/mL (≈ 2.01 µM) and an MIC (Candida duobushaemulonii [29]) of 1.95 µg/mL (≈ 7.98 µM). For the same compound, the MIC ([Candida] haemuloni [30]) was 0.49 µg/mL (≈ 2.01 µM), the MIC (Kodamaea ohmeri) was 0.49 µg/mL (≈ 2.01 µM) and the MIC (Pichia kudriavzevii [31]) was 0.49 µg/mL (≈ 2.01 µM). It also gave an MIC (Clavispora lusitaniae) of 1.95 µg/mL (≈ 7.98 µM), an MIC (Saccharomyces cerevisiae [32]) of 7.8 µg/mL (≈ 31.9 µM) and an MIC (Saccharomyces cerevisiae [33]) of 3.9 µg/mL (≈ 16 µM). For the same compound, the Activity (J774.A1) was “Non-Toxic”, the Activity (HEK293) was “Non-Toxic” and the Activity (HepG2) was “Non-Toxic”.
